Screens as filed in PubChem BioAssay.
Most compounds without a hit are left out; they make up all but 27% or so of the library.
CYP2C9 activ: increases human cytochrome P450 2C9 activity. P11712. recombinant CYP2C9, luciferin-H conversion, luminescence; active compounds read high; factor 1 = untreated enzyme, 0 = blocked. activation factor at 5 µM. 96,000 tested, 1.4% active. AID 1024;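 active = activation factor of 2 or more for CYP2C9 at a 5 µM dose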;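 also: 0 = sulfaphenazole-blocked wells and 1 = vehicle-only wells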
Target sequence (P11712 whole entry, looked up): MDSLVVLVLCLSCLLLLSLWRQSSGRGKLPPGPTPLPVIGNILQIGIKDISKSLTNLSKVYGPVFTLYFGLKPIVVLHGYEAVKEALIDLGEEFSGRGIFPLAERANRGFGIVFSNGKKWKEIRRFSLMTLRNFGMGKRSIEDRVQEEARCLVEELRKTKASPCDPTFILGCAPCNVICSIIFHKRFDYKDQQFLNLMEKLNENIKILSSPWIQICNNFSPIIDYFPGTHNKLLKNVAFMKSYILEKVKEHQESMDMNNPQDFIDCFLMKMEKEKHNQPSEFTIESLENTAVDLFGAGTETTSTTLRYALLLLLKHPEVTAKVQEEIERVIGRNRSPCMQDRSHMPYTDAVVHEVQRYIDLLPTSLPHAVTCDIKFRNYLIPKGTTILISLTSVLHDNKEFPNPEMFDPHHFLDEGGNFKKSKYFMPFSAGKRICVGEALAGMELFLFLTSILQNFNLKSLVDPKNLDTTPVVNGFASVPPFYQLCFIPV
CYP2C19 act: increases human CYP2C19 enzyme activity. P33261. recombinant CYP2C19, luciferin-H EGE luminescence; active compounds read high; 0 = fully inhibited enzyme, 1 = untreated enzyme. activation factor at 5 µM. 96,000 tested, under 10 active;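 active = activation factor of at least 2 at 5 µM in the primary screen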;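 also: 0 = wells with 2.5 mM tranylcypromine and 1 = vehicle-only wells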
CYP2C19 inh: human CYP2C19 inhibition | 96,000 tested, 21% active | inhibition, % at 5 µM | CYP2C19 Supersomes, luciferin-H EGE luminescence, 30 min | P33261;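 active = CYP2C19 inhibition above a set limit at 5 µM in the primary screen, cut at about 50% in these data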;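 also: plate controls were negative control wells for no effect and 2.5 mM tranylcypromine positive control for full effect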
HIV Rev-RRE inh: HIV Rev-RRE protein-RNA interaction inhibition. AID 704. Rev peptide-RRE RNA binding, FRET. 97,000 tested, 0.79% active. P05866. inhibition, % at 8 µM;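 active = inhibition above the screen-wide mean plus 3 SD, cut at about 35% in these data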;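 also: 0% = median DMSO wells and 100% = median Neomycin B control wells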
Target sequence (P05866 whole entry, looked up): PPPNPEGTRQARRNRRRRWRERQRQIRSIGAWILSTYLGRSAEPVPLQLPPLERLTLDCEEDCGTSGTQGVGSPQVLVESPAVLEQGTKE
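Test system – labelled RRE RNA duplex and labelled Rev peptide · Signal – fluorescein-to-Cy5 FRET, 480 nm excitation · Evaluation – % inhibition of FRET ratio versus controls · Benchmarks – DMSO low control, neomycin B high control · Incubation – 5 min RNA-compound premix plus 15 min binding step, 25 °C · Medium – HEPES pH 7.5 salt buffer with EDTA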
Cav3 T inh: blocks human Cav3.2 T-type calcium channel. O95180. Cav3.2-expressing cells, Fluo-4 calcium fluorescence FDSS; active compounds read low. B-score at 10 µM. 100,000 tested, 4% active;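 active = single-dose well whose peak fluorescence ratio is a statistical outlier from its plate by either plate-standardised score or position-corrected B-score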
CYP2C9 inh: blocks human cytochrome P450 2C9. P11712. 96,000 tested, 20% active. AID 777. inhibition, % at 5 µM. CYP2C9 Supersomes, luciferin-H conversion, luminescence;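 active = blocking of liver enzyme CYP2C9 beyond about 50% at 5 µM, limit read from the data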
An asterisk follows results filed as active; · = no result given.

SMILES	CYP2C9 activ	CYP2C19 act	CYP2C19 inh	HIV Rev-RRE inh	Cav3 T inh	CYP2C9 inh
CN(Cc1ccccc1)c1nc2c(c(=O)[nH]c(=O)n2C)n1Cc1ccccc1	0.7	0.9	9	9	-0.4	33
COc1cc(OC)c(CN2CCCCCCC2)cc1Br	1	0.6	37	0	-0.051	0
CC(C)CC(OC(=O)c1nsc(Cl)c1Cl)C(=O)NCc1cccs1 (stereo unspecified)	·	·	·	10	0.53	·
C=CCn1c(NC(=O)CC)c(C(=O)OCC)sc1=S	0.7	0.5	52*	8	·	32
CCCCOCP(=O)(CC)COCCCC	1	0.7	32	5	-0.038	3
Cn1c(-c2c(N)n(C3CCCC3)c3nc4ccccc4nc23)nc2ccccc21	0.9	0.9	6	58*	1.3	14
Cc1ccc(S(=O)(=O)NC(=O)Nc2nnc(C3CC3)s2)cc1	0.9	1	5	9	0.046	5
CCOC(=O)CSc1n[nH]c(NC(=O)c2ccc(F)cc2)n1	0.8	0.5	53*	2	0.053	21
COc1cc2nc(CN3CCN(c4ncc(C(F)(F)F)cc4Cl)CC3)[nH]c(=O)c2cc1OC	0.9	0.8	15	·	·	15
CCOC(=O)C1=C(Nc2ccc(Br)cc2)CC(C)(O)C(C(=O)OCC)C1c1ccccc1 (stereo unspecified)	1.1	1.1	-10	10	0.48	-11
C=CCNC(=O)c1onc(CSc2cccc(C)c2)c1C(=O)O	0.3	0.9	12	6	-0.019	65*
CCOC(=O)c1sc(=S)n(CC)c1N	0.3	0.2	84*	·	0.48	72*
COc1ccccc1N1CCN(C(=O)C(=O)N/N=C/c2cccc(O)c2)CC1	0.8	0.9	14	-1	1.3	17
O=C(NCCc1ccccc1)c1ccc([N+](=O)[O-])cc1	1.2	0.5	48	9	·	-16
O=C(CSc1ccc(Cl)cc1)N1CCN(c2c(Cl)cccc2[N+](=O)[O-])CC1	0.3	0.7	35	7	-2.9	71*
Cc1ccc(NC(=O)CSc2nnc(CCNC(=O)OC(C)(C)C)o2)c(C)c1	0.6	0.9	11	6	0.94	41
C/C(=C\c1ccccc1)C(=O)Nc1cc(C)on1	0.8	0.9	6	4	0.026	21
O=C(CSc1nc2ccccc2[nH]1)Nc1ccccc1N1CCOCC1	0.2	0	98*	1	0.15	79*
Cc1ccc(C(=O)NNC(=O)C2CCN(c3nccc(C)n3)CC2)cc1	0.5	0.9	10	1	0.19	50*
COCC(C)NC(=O)c1cc(-c2ccccc2OC)on1 (stereo unspecified)	2.5*	1	-1	-2	-0.37	-149
CCCCC(=O)N/N=C/c1ccc(Sc2cccc3cccnc23)o1	0.4	0.5	47	15	-1.2	57*
CC1CCc2sc(C(=O)NCc3ccc(F)cc3)cc2C1 (stereo unspecified)	0.8	0.8	17	12	-2	18
O=C(O)c1cn(C2CC2)c2cc(N3CCOCC3)c(F)cc2c1=O	·	·	·	-2	·	·
CCOC(=O)c1sc(NC(=O)CSc2nc(-c3ccco3)cc(C(F)(F)F)n2)c(C#N)c1C	0.3	0.6	43	20	0.052	74*
Cc1nc(N2CCOCC2)c(C#N)c(C)c1Br	0.8	0.4	56*	9	-0.24	20
SMILES	CYP2C9 activ	CYP2C19 act	CYP2C19 inh	HIV Rev-RRE inh	Cav3 T inh	CYP2C9 inh
O=C(Nc1ccc(Br)cc1)c1cccnc1N1CCCCC1	0.1	0.6	37	15	-0.77	86*
Cc1cc(C)cc(N(CC(=O)NCc2ccco2)C(=O)CCC(=O)Nc2ccccn2)c1	0.8	0.4	61*	·	-1.9	24
Cc1noc(C)c1S(=O)(=O)N1CCN(C(c2ccccc2)c2ccc(Cl)cc2)CC1 (stereo unspecified)	0.2	0.2	75*	16	-3.2	77*
COc1ccc(/C=C/c2nc3sc4c(c3c(=O)o2)CCC4)cc1	·	·	·	2	-0.56	·
O=c1c2ccccc2nc(SCc2nnc(-c3ccccc3Br)o2)n1Cc1ccco1	0.1	0.2	76*	11	-1.1	94*
O=C(CCn1c(=O)sc2ccccc21)NCCC1=CCCCC1	1.7	0.1	88*	·	-0.046	-75
CCC(=O)c1ccc(OCCn2cncn2)cc1	0.3	0.5	52*	4	0.67	67*
CC1(C)Oc2ccc(C(=O)N3CCOCC3)cc2N(CC(=O)N2CCOCC2)C1=O	1	1.1	-11	7	0.93	-3
COc1ccc(-c2n[nH]c(=S)n2C2CCCCC2)cc1	0.7	0.2	79*	-1	-2	31
COC(=O)c1ccc(COc2cc(O)c3c(c2)OC(C)(C)CC3=O)cc1	0.8	0.5	51*	3	-0.57	23
COCCCNC(=O)CC(NS(=O)(=O)c1ccc(Cl)cc1)c1ccc(OC)cc1 (stereo unspecified)	1.2	0.5	55*	3	-0.22	-16
CCC(=O)Nc1cc2c(C)cc(=O)oc2cc1C	0.9	0.9	14	4	-2.5	7
Cc1ccc(C)c(N(CC(=O)NC2CCCCC2)C(=O)CCC(=O)Nc2ccccn2)c1	0.2	0.3	66*	0	·	80*
COC(=O)C1=C(C)N(Cc2cccnc2)C(=O)C1	·	·	·	0	-0.0052	·
COc1ccc(CNC(=O)COC(=O)c2n[nH]c3ccccc23)cc1OC	·	·	·	4	-1.4	·
CCC(c1nnnn1Cc1ccco1)N1CCC(C(N)=O)CC1 (stereo unspecified)	1.1	1	2	6	0.3	-5
O=S(=O)(NC1CCN(Cc2ccccc2)CC1)c1cccc(S(=O)(=O)N2CCOCC2)c1	0.7	0.5	54*	11	2.8	31
O=C1NC2(CCCc3ccccc32)C(=O)N1CCOc1ccc(Br)cc1 (stereo unspecified)	0.8	1	5	2	-1.3	16
CC(=O)NCCn1c(SCc2ccccc2C)nc2ccccc2c1=O	0	0.2	79*	-1	-0.72	98*
CC(=O)c1cccc(NC(=O)c2ccc(N(C)S(C)(=O)=O)cc2)c1	1	1.1	-9	4	0.31	-1
O=C(c1ccncc1)c1ccc(NS(=O)(=O)c2ccc(Br)s2)cc1	0	0.9	5	-1	-0.29	99*
Cc1nc(-n2nnc3ccccc32)c2c3c(sc2n1)CCCC3	0.4	0.5	55*	9	-1	59*
CCCCC1=CC2=C(c3ccco3)C(=O)C(C)(OC(=O)c3ccc(OC)cc3)C(=O)C2=CN1c1ccc(OC)cc1 (stereo unspecified)	·	·	·	·	-0.029	·
